# The list is not random: actives were taken first. Their share in the collection is about 2.4%.
# MIN6 prolif: inducers of MIN6 beta-cell proliferation, primary screen, ATP luminescence, uHTS | 330,000 tested, 0.29% active | MIN6 cells proliferation, ATPlite luminescence, 48 h; cells starved in 0.2% serum; 100% = growth in 10% serum | AID 2380, 2010 | proliferation, % at 10 µM;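 active means compounds whose signal lies at least 3.5 SD above the mean of all wells on their plate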;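 further: 0% = DMSO-treated cells in low-serum medium and 100% = 10% serum control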
# Calb FLC: C. albicans growth inhibition with fluconazole, primary screen, CaCi-2 strain, Alamar Blue fluorescence. AID 1979, 2009. 300,000 tested, 0.57% active. growth inhibition, % (no concentration beside the values). C. albicans CaCi-2 + fluconazole, 48 h;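 active means growth inhibition above about 58% in most replicates, limit read from the data, passing the limit was not always enough; inconclusive means exactly half the replicates above a set limit; inactive means most replicates below a set limit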;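 further: all wells also contain fluconazole at 8 µg/ml as a sub-toxic cotreatment; 0% = median of DMSO wells and 100% = median of geldanamycin control wells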
# Ins promoter up: insulin promoter activators in MIN6 cells, imaging, high-content screening, mouse beta cells | MIN6 insulin promoter-GFP reporter; active compounds read high | z-score at 5 µM | 190,000 tested, 0.3% active | AID 1625, 2009;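 active means z-score above 3 at 5 µM with at least 500 cells counted in the well; inconclusive means wells under 500 cells, flagged as cytotoxic or low count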
# SR-BI uptake up: activators of SR-BI mediated DiI-HDL uptake, primary screen, ldlA[mSR-BI] CHO cells, DiI fluorescence | AID 504775, 2011 | 3 h; 100 = double the neutral-control signal | activation, % at 12.5 µM | 320,000 tested, 0.096% active;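 active means mean replicate activation of at least 60% and every replicate at or above 60%; inconclusive means mean or all-replicate condition met, but not both; inactive means mean below 60% and not all replicates reaching 60%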;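 further: 0% = median plate neutral-control signal and 100% = twice that signal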
#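 Assay system: LDL receptor-deficient CHO ldlA cells overexpressing murine SR-BI / Medium: BSA-supplemented, HEPES-buffered Ham's F12, pH 7.4 / Probe or stimulus: DiI-labelled HDL at 10 µg/mL final / Timing: compound with DiI-HDL co-incubation, 3 h at 37 °C / Technique: bottom-read cell fluorescence after medium removal, ex 550/em 595 nm / Measure: HDL uptake via cellular fluorescence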
# HTR2A ag: mouse Htr2a agonists via beta-arrestin recruitment, primary screen, cell-based, luminescence; 5-hydroxytryptamine receptor 2A (Mus musculus), P35363; AID 624169, 2012; activation, % at 7.6 µM; CHO-K1 mHTR2A beta-arrestin complementation; percent of 30 µM serotonin response; 360,000 tested, 0.66% active;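 active means activation above a run cutoff, the mean activation of all tested compounds plus 3 SD, cut at about 14% in these data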;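 further: 0% = plate median of compound wells and 100% = 30 µM serotonin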
# SR-BI DiI inh: inhibitors of SR-BI mediated HDL lipid uptake, primary screen, ldlA[mSR-BI] cells, fluorescence, single point | ldlA[mSR-BI] CHO cells, DiI-HDL uptake fluorescence, 3 h | inhibition, % at 12.5 µM | Scavenger receptor class B member 1 (Mus musculus), Q61009 | 320,000 tested, 0.96% active;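 active means mean replicate inhibition of at least 70% and a set share of replicates each scoring 70 or more; inconclusive means meets just one of the two criteria; inactive means fails both criteria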;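 further: 0% = median of neutral control wells and 100% = median of positive control wells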
# Target sequence (Q61009 whole entry, looked up): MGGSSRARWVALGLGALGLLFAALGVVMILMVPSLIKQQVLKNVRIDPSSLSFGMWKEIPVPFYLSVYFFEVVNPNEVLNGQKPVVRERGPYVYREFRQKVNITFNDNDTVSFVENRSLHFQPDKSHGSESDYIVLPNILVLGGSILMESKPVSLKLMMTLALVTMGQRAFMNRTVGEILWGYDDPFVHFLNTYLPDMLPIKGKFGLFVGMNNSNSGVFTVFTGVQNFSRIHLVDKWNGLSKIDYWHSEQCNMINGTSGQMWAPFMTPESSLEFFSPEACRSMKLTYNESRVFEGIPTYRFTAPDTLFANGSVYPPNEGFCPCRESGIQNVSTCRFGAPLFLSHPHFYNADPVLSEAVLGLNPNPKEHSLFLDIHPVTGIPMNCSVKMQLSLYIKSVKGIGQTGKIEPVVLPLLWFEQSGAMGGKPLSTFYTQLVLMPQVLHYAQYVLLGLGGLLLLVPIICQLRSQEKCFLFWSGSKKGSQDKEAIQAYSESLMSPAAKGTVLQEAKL
# * marks the source's active call; other numbers are inactive results; ? = inconclusive; nt = no result shown.
SMILES,MIN6 prolif,Calb FLC,Ins promoter up,SR-BI uptake up,HTR2A ag,SR-BI DiI inh
CCOC(=O)c1c(C)[nH]c(C(=O)N/N=C\c2ccccc2O)c1C,nt,-3.9,-3.35,-84.9,-2.3,84.9*
COCc1nnc(NC(=O)c2ccc(S(=O)(=O)N3CCCc4ccccc43)cc2)o1,-5.2,91.6*,0.07,13.0,-1.2,-13.0
COc1ccc(C(=O)On2c(-c3ccc(Br)cc3)nc3ccccc3c2=O)cc1,-5.9,104.0*,nt,22.4,4.2,-22.4
CN(CCCn1ccc(NC(=O)OCc2ccccc2)nc1=O)Cc1ccco1,nt,nt,nt,nt,-3.0,nt
COc1cccc(OCc2nc3ccccc3c(=O)n2N)c1,4.8,108.2*,-0.13,3.9,2.9,-3.9
CCSc1ccc2cc(OC)ccc2[n+]1CC,-3.1,75.4*,0.17,-1.3,2.6,1.3
N#CC(C#N)=CC1=C2OC(c3ccccc3)=CC(c3ccccc3)=C2CCC1,-3.6,-12.1,-0.24,-116.5,1.3,116.4*
C=CCN(c1ccccc1)S(=O)(=O)c1cccc(C(=O)NNC(=O)c2ccccc2O)c1,-4.9,-9.5,nt,-87.5,4.0,87.5*
C/C(=N\NC(=O)c1ccncc1)c1cccc(NC(=O)c2ccc(C(C)(C)C)cc2)c1,-7.2,6.8,nt,-77.6,-7.5,77.6*
N/C(=N\C(=S)Nc1ccc2c(c1)OCO2)c1ccccc1,nt,nt,nt,nt,-5.2,nt
CN(CC(=O)Nc1ccccc1Cl)C(=O)c1cc2c(s1)CCCCC2,nt,nt,nt,1.0,-3.6,-1.0
CCOC(=O)C1=C(CN2CCOCC2)NC(=O)NC1c1cc(C)ccc1C (configuration not stated),0.8,-38.4,0.08,-12.5,8.0,12.5
Cc1ccc(S(=O)(=O)c2cc3ccccc3oc2=Nc2ccc3c(c2)OCCO3)cc1,0.0*,4.0,0.1,-2.5,-2.8,2.5
CCCC(=O)N1CCC1(C)C(=O)Nc1ccc2c(c1)CCN2C(C)=O (configuration not stated),nt,nt,nt,nt,1.1,nt
CCCCC(CC)CN=C(N)NC(N)=NCCCCCCN=C(N)NC(N)=NCC(CC)CCCC (configuration not stated),-8.3,nt,nt,10.4,15.3*,-10.4
O=C(CSc1nnc(Cc2cc(=O)[nH]c(=O)[nH]2)n1-c1ccc(Cl)cc1)N1CCc2ccccc21,0.1,?,-0.02,nt,nt,nt
O=C(CC12CC3CC(CC(C3)C1)C2)NCc1ccc(F)cc1,-0.6,-4.7,nt,-83.4,4.7,83.4*
O=C(Nc1ccc(F)cc1)c1cc(-c2ccncc2)nc2c(Cl)cccc12,-5.0,-7.7,nt,-30.7,5.7,30.7
Cc1cc2oc(=O)cc(-c3ccccc3)c2c(C)c1-c1ccc(CO)cc1,nt,nt,nt,-74.5,-1.5,74.5*
CCc1ccccc1NC(=O)c1ccc(CN2CCC(Cc3ccccc3)CC2)cc1,-6.1,-6.5,0.22,-18.1,-14.2,18.1
CCOC(=O)C1=C(O)/C(=C/c2cn(CC(=O)N3CCCC3)c3ccccc23)SC1=Nc1ccccc1,nt,-0.4,2.85,-70.5,1.0,70.5*
CC(=O)C1=CN(Cc2ccccc2)CCC1=O,nt,nt,nt,245.3*,-4.7,-245.3
Cc1ccc(C(=O)Nc2ccccc2C(=O)N2CCCC(C)C2)cc1 (configuration not stated),-3.8,-7.7,nt,6.1,2.1,-6.1
O=C(CSCc1cccc(CSCC(=O)Nc2ccccc2)n1)Nc1ccccc1,-1.8,111.3*,0.11,14.4,3.7,-14.4
Cc1cc(C(=O)NNC(=S)NC(C)c2ccccc2)c2ccccc2n1 (configuration not stated),-2.4,104.1*,-0.4,-5.4,-1.8,5.4
SMILES,MIN6 prolif,Calb FLC,Ins promoter up,SR-BI uptake up,HTR2A ag,SR-BI DiI inh
O=S(=O)(NCc1ccc(F)cc1)c1ccccc1Br,0.0,nt,nt,nt,1.0,nt
CN(C)CCCN=Cc1c(O)n(Cc2ccc3c(c2)OCO3)c(=O)c2ccccc12,-6.0,5.0,-0.58,nt,nt,nt
CCCCNC(=O)c1cnc(Cc2c[nH]c3ccccc23)c(I)c1,nt,nt,nt,nt,-5.3,nt
CCOC(=O)NC(O)C(=O)c1cccs1 (configuration not stated),5.0*,16.4,0.47,28.4,0.3,-28.4
CCc1cc(=O)oc2cc3occ(-c4ccc(OC)c(F)c4)c3cc12,-0.4,-6.1,-1.04,-59.1,-5.1,76.4*
CCN(CC)c1ccc(C2Nc3cccc4cccc(c34)N2)c(O)c1,-5.3,nt,-1.67,-114.0,4.3,114.0*
CC1(C(=O)NCc2ccc(C(F)(F)F)cc2)CCN1C1Cc2ccccc2C1 (configuration not stated),nt,nt,nt,nt,0.7,nt
C/C(=N\Nc1cc(Cl)nc(C)n1)c1ccccc1,-0.2,21.4,0.1,-20.4,-4.0,20.4
COc1ccc(NC(=O)c2sc3nc(-c4cccnc4)ccc3c2N)cc1,-4.9,-0.2,6.04*,-71.8,5.7,?
O=C1C(c2ccccc2)C2C=CC(C2)N1O (configuration not stated),nt,nt,nt,-3.0,-2.0,3.0
CCN(C(=O)c1cc2c(=O)n3cccc(C)c3nc2n1CCCOC)C1CCCCC1,-3.0,-12.8,nt,16.8,-0.7,-16.8
OCCN1CCN(Cc2cc(Cl)c3cccnc3c2O)CC1,-1.4,102.8*,0.19,9.2,-3.4,-9.2
CCCOCc1ccc(O)c2ncccc12,-6.1,89.9*,-1.74,15.6,-3.9,-15.6
COc1cc(/C=C/C(=O)OCC(=O)N2CCN(S(=O)(=O)c3ccc(C)cc3C)CC2)ccc1OC(F)F,nt,nt,nt,-78.1,6.2,78.1*
CCCCOC(=O)c1ccc(-c2ccc(/C=N/NC(=S)NCC)o2)cc1,-4.8,24.1,0.07,-88.1,7.4,88.1*
COc1ccc(C)cc1NC(=O)CC(NC(C)=O)c1ccccc1 (configuration not stated),2.4,14.1,4.5*,10.9,-0.6,-10.9
CSc1cccc(NC(=O)N2CCc3ccc(NC(=O)c4ccccn4)cc3C2)c1,-5.1,-3.3,nt,-76.0,-6.4,76.0*
COc1ccccc1Nc1ccc(N)cc1,-1.8,8.7,0.77,-83.9,-2.1,83.9*
COC(=O)c1cc(C(=O)NCC2CCCCC2)cc([N+](=O)[O-])c1,0.6,3.8,nt,-25.8,5.3,25.8
